The source made the active and inactive calls. The rule behind the calls is not given here.
What was measured:
Vasopressin V1b receptor = target: T1, Vasopressin V1b receptor (Homo sapiens, UniProt P47901); experiment: Displacement of [3H]AVP from human vasopressin V1b receptor expressed in CHO cells co-expressing VIP-luciferase by scintillation counting-based whole cell binding assay
T1 sequence (P47901 whole entry): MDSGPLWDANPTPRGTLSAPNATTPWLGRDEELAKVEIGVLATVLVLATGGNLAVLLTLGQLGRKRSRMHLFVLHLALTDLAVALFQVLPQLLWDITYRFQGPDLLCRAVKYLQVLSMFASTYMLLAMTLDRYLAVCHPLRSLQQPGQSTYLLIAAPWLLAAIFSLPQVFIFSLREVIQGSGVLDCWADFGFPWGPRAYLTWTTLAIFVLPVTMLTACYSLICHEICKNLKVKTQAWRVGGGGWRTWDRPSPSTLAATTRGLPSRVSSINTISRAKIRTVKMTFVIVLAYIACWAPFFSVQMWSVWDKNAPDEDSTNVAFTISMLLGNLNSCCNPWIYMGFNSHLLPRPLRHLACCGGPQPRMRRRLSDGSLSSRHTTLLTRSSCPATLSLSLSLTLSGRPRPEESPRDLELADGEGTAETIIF
Summary of the method: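 Whole-cell binding in CHO cells stably expressing human V1b (VIP-luciferase line), grown at 37 °C, 5% CO2 in DMEM/F12 with 10% FBS and 0.4 mg/mL G418. Seeded at 30,000 cells, cultured overnight, washed with PBS. Serially diluted compound with 5 nM [3H]-AVP (final) in PBS, 10 mM MgCl2, 0.1% BSA, 1% DMSO, 30 min at room temperature. Wells washed, dried, scintillation counted.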

Rattus norvegicus [1] = experiment: Reduction in desmopressin/CRH-induced ACTH release in po dosed rat hyphalamic-pituitary-adrenal hyperactivity model; assay type: functional, organism-based
Summary of the method: (§1)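 Rats dosed orally with compound or vehicle (5% mulgofen in saline) at T=0. CRH (0.3 µg/kg) or PBS given iv via jugular catheter at T+100 min. dDAVP (0.5 mg/kg) or PBS given iv at T+120 min. 0.5 ml blood taken at T+130 min, kept on ice, centrifuged at 4 °C, plasma stored at -40 °C. ACTH measured by ELISA, drug level by mass spectrometry.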

[2] = Volume of distribution at steady state in Wistar rat at 1 mg/kg, iv; assay type: ADME, organism-based; set-up: dose 1 mg/kg, route intravenous; settings: in vivo, read-out: Vdss
Summary of the method: (§2)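 Male Wistar rats. iv dose 1 mg/kg in 10% (v/v) DMA in water. po dose 5 mg/kg in 5% (v/v) mulgofen in saline. Oral AUC reported as AUCt, iv AUC as AUCinf. Values given as mean ± spread.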

Homo sapiens [3] = species on record: Homo sapiens; experiment: Selectivity ratio for human vasopressin V1b receptor over human vasopressin V2 receptor
[4] = Apparent permeability of the compound from basolateral to apical side in human Caco2 cell membrane; assay type: ADME, cell-based; settings: Caco-2
[5] = Apparent permeability of the compound from apical to basolateral side in human Caco2 cell membrane; settings: Caco-2
[6] = Clearance in Wistar rat at 1 mg/kg, iv; assay type: ADME, organism-based; set-up: dose 1 mg/kg, route intravenous; settings: in vivo; summary of the method: as §2
Rattus norvegicus [7] = experiment: Reduction in desmopressin-induced ACTH release in rat hyphalamic-pituitary-adrenal hyperactivity model at 10 mg/kg, po; assay type: functional, organism-based; set-up: dose 10 mg/kg; summary of the method: as §1
[8] = target: T2, Vasopressin V1b receptor (Homo sapiens) (UniProt P47901); experiment: Antagonist activity at human vasopressin V1b receptor expressed CHO cells co-expressing VIP-luciferase assessed as reporter gene linked AVP-mediated intracellular calcium mobilization; assay type: functional, cell-based
T2 sequence (whole entry): T1 sequence (P47901 whole entry)

[9] = Elimination half life in Wistar rat at 1 mg/kg, iv; assay type: ADME, organism-based; set-up: dose 1 mg/kg, route intravenous; settings: in vivo, read-out: beta t1/2 (converted); summary of the method: as §2
Homo sapiens [10] = species on record: Homo sapiens; experiment: Selectivity ratio for human vasopressin V1b receptor over human oxytocin receptor
[11] = Inhibition of human Cytochrome P450; assay type: ADME
Homo sapiens [12] = species on record: Homo sapiens; experiment: Selectivity ratio for human vasopressin V1b receptor over human vasopressin V1a receptor
[13] = AUCt in Wistar rat at 5 mg/kg, po; assay type: ADME, organism-based; set-up: dose 5 mg/kg, route oral; settings: plasma; summary of the method: as §2
[14] = Intrinsic clearance in human liver microsomes
[15] = Oral bioavailability in Wistar rat at 5 mg/kg, po; assay type: ADME, organism-based; settings: in vivo; summary of the method: as §2
[16] = AUC (infinity) in Wistar rat at 1 mg/kg, iv; assay type: ADME, organism-based; set-up: time infinity, dose 1 mg/kg, route intravenous; settings: plasma
Summary of the method: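 Male Wistar rats given a single intravenous dose of 1 mg/kg in 10% (v/v) DMA in water. AUC taken to infinity from plasma concentrations. Value reported as mean ± variability.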

SMILES	IC50 (Vasopressin V1b receptor)	other results
COc1cc(-c2nc3ccc(-c4cccc(CN(C)C)c4)cc3c(=O)n2CC(=O)NC(C)C)ccc1F	1 nM	inhibition (Rattus norvegicus [1]): Dose-dependent effect; Vd [2]: 4.85 L/kg; fold change (FC) (Homo sapiens [3]): > 10000; Papp B→A [4]: 9.1 ×10⁻⁶ cm/s; Papp A→B [5]: 6.8 ×10⁻⁶ cm/s; clearance [6]: 40.2 mL/min/kg; inhibition (Rattus norvegicus [7]): Active; Activity [8]: Active; half-life [9]: 1.61 h; fold change (FC) (Homo sapiens [10]): > 10000; IC50 [11]: > 17000 nM; fold change (FC) (Homo sapiens [12]): > 10000; AUC(0-t) [13]: 930 ng·h/mL; microsomal CLint [14]: < 12 µL/min/mg; bioavailability [15]: 45%; AUC(0-inf) [16]: 441 ng·h/mL
COc1cccc(-c2nc3ccc(-c4cncc(CN(C)C)c4)cc3c(=O)n2CC(=O)NC(C)C)c1	77 nM	
CC(C)NC(=O)Cn1c(-c2ccccc2)nc2ccc(-c3cccc(CN4CCC4)c3)cc2c1=O	397 nM	
CCN(CC)Cc1cccc(-c2ccc3nc(-c4ccccc4)n(CC(=O)NCC4CC4)c(=O)c3c2)c1	540 nM	
CN(C)Cc1cccc(-c2ccc3nc(-c4ccccc4)n(CC(=O)NCC4CC4)c(=O)c3c2)c1	314 nM	
O=C(Cn1c(-c2ccccc2)nc2ccc(-c3cccc(CN4CCOCC4)c3)cc2c1=O)NCC1CC1	79 nM	
COc1cccc(-c2nc3ccc(-c4cccc(CN(C)C)c4)cc3c(=O)n2CC(=O)NC(C)C)c1	9 nM	microsomal CLint [14]: 45 µL/min/mg
COc1cccc(-c2nc3ccc(-c4cc(CN(C)C)ccn4)cc3c(=O)n2CC(=O)NC(C)C)c1	52 nM	
O=C(Cn1c(-c2ccccc2)nc2ccc(-c3cccc(CN4CCC4)c3)cc2c1=O)NC1CCCC1	238 nM	
CNCc1cccc(-c2ccc3nc(-c4ccccc4)n(CC(=O)NCC4CC4)c(=O)c3c2)c1	320 nM	
CC(C)NC(=O)Cn1c(-c2cccc(Cl)c2)nc2ccc(-c3cccc(CN4CCCCC4)c3)cc2c1=O	9 nM	
O=C(Cn1c(-c2ccccc2)nc2ccc(-c3ccc(CN4CCCCC4)cc3)cc2c1=O)NCC1CC1	> 20000 nM	
O=C(Cn1c(-c2ccccc2)nc2ccc(-c3ccc(CN4CCOCC4)cc3)cc2c1=O)NCC1CC1	> 20000 nM	
COc1ccccc1-c1nc2ccc(-c3cccc(CN4CCC4)c3)cc2c(=O)n1CC(=O)NC(C)C	610 nM	
O=C(Cn1c(-c2ccccc2)nc2ccc(-c3cccc(CN4CCC4)c3)cc2c1=O)NC1CC1	2550 nM	

Further lines, with some results ahead:

IC50 (Vasopressin V1b receptor)	SMILES	other results
642 nM	COCCNCc1cccc(-c2ccc3nc(-c4ccccc4)n(CC(=O)NCC4CC4)c(=O)c3c2)c1	
> 20000 nM	O=C(Cn1c(-c2ccccc2)nc2ccc(-c3ccccc3CN3CCCCC3)cc2c1=O)NCC1CC1	
275 nM	O=C(Cn1c(-c2ccccc2)nc2ccc(-c3cccc(CN4CCC4)c3)cc2c1=O)NCC1CC1	
388 nM	O=C(Cn1c(-c2ccccc2)nc2ccc(-c3cccc(CN4CCCC4)c3)cc2c1=O)NCC1CC1	
2350 nM	CCCNC(=O)Cn1c(-c2ccccc2)nc2ccc(-c3cccc(CN4CCC4)c3)cc2c1=O	
187 nM	CC(C)(C)NC(=O)Cn1c(-c2ccccc2)nc2ccc(-c3cccc(CN4CCC4)c3)cc2c1=O	
7 nM	COc1cccc(-c2nc3ccc(-c4cc(CN(C)C)ccc4F)cc3c(=O)n2CC(=O)NC(C)C)c1	Papp B→A [4]: 23.3 ×10⁻⁶ cm/s; Papp A→B [5]: 12.1 ×10⁻⁶ cm/s; microsomal CLint [14]: 58 µL/min/mg
> 20000 nM	O=C(Cn1c(-c2ccccc2)nc2ccc(-c3ccccc3CN3CCOCC3)cc2c1=O)NCC1CC1	
700 nM	COc1cccc(-c2nc3ccc(-c4ccc(CN(C)C)o4)cc3c(=O)n2CC(=O)NC(C)C)c1	
1040 nM	CC(C)CNC(=O)Cn1c(-c2ccccc2)nc2ccc(-c3cccc(CN4CCC4)c3)cc2c1=O	
37 nM	COc1cccc(-c2nc3ccc(-c4cccc(CN(C)C)n4)cc3c(=O)n2CC(=O)NC(C)C)c1	
60 nM	CC(C)NC(=O)Cn1c(-c2cccc(Cl)c2)nc2ccc(-c3cccc(CN4CCC4)c3)cc2c1=O	
2 nM	COc1cccc(-c2nc3ccc(-c4cccc(CN5CCCCC5)c4)cc3c(=O)n2CC(=O)NC(C)C)c1	
500 nM	COc1cccc(-c2nc3ccc(-c4ccc(CN(C)C)s4)cc3c(=O)n2CC(=O)NC(C)C)c1	
1200 nM	NCc1cccc(-c2ccc3nc(-c4ccccc4)n(CC(=O)NCC4CC4)c(=O)c3c2)c1	
46 nM	COc1cccc(-c2nc3ccc(-c4cccc(CN5CCC5)c4)cc3c(=O)n2CC(=O)NC(C)C)c1	
19 nM	CC(C)NC(=O)Cn1c(-c2cccc(Cl)c2)nc2ccc(-c3cccc(CN(C)C)c3)cc2c1=O	
60 nM	O=C(Cn1c(-c2ccccc2)nc2ccc(-c3cccc(CN4CCCCC4)c3)cc2c1=O)NCC1CC1	

Source: ChEMBL document CHEMBL1777690, “Synthesis and SAR studies of novel 2-(6-aminomethylaryl-2-aryl-4-oxo-quinazolin-3(4H)-yl)acetamide vasopressin V1b receptor antagonists” (Bioorg Med Chem Lett, 2011)
